Assays:
[1] = test system: methylated H3K9 and H3K27 peptides; assay: Peptide microarray, chromodomain binding profile; set-up: species or system human; conditions: cluster 3 = H3K9 peptides with different PTMs
Procedure, shortened: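 Array of 467 unmodified and modified peptides (desalted, mass-spectrometry checked) printed in triplicate spots on glass slides and probed with chromodomain proteins. Signal intensities converted to z scores per chromodomain using all its intensities: z = (x − mean)/SD. Hierarchical clustering grouped chromodomains into three categories and peptides into six clusters by binding preference.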

H4K20me1 = assay: Peptide microarray, chromodomain binding to H4K20me1; set-up: species or system human; conditions: no dsDNA in binding buffer
Procedure, shortened: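 Custom array of 467 unmodified and modified peptides (synthesized, desalted, mass-spec checked), each spotted in triplicate on glass slides. Chromodomain proteins were bound to the printed array and analyzed by a previously described protocol. The CBX1 mutant chromodomain was instead screened on a commercial modified-histone peptide array.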

B1: MS3L1: MS3L1 chromodomain, cloned sequence 29-94 (protein, UniProt Q8N5Y2 29-94, looked up, fragment)
chain: VLYDAKIVDVIVGKDEKGRKIPEYLIHFNGWNRSWDRWAAEDHVLRDTDENRRLQRKLARKAVARL
modifications: chromodomain
[1]
  interaction with peptide cluster 3 (in words): lacked significant interaction with cluster 3
H4K20me1
  interaction with H4K20me1 (in words): did not show interaction with this mark
